Beta cell apopt: blocks beta cell apoptosis; INS-1E cytokine-induced death, ATP luminescence, 48 h; percent of positive-control rescue, neutral wells zero; protection from apoptosis, % (concentration not given with the values); hit rate 0.8% among 300,000;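 active = Every replicate reaches about 75%, or at least half do and their mean reaches it too, limit read from the data; inconclusive = At least half of replicates reach the limit but their mean does not; inactive = Under half of replicates reach the limit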;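 note: 0% = cytokine-treated negative control wells and 100% = positive control rescue; higher means more ATP so stronger rescue from cytokine killing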
Mdm2 MdmX PPI: human Mdm2/MdmX binding inhibition; O15151+Q00987; inhibition, % at 8 µM; hit rate 3% among 330,000; SaOS-2 split-luciferase Mdm2/MdmX complementation, luminescence; AID 485346;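 active = inhibition of at least 50% at 8 µM in the primary screen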
Target sequence (O15151 whole entry, looked up): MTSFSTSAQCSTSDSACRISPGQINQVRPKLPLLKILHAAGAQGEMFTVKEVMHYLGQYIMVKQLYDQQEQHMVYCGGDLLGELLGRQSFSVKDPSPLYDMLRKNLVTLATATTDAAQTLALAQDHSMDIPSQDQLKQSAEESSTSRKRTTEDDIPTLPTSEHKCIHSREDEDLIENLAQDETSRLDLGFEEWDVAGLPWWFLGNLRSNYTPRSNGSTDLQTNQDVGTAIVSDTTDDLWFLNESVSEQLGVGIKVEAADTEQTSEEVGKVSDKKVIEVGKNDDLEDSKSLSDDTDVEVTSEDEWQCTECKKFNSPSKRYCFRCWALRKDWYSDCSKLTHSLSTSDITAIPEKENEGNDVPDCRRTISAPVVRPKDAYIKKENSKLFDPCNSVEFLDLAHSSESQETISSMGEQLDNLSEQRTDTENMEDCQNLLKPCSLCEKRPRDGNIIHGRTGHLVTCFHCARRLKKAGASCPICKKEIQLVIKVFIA
Target sequence (Q00987 whole entry, looked up): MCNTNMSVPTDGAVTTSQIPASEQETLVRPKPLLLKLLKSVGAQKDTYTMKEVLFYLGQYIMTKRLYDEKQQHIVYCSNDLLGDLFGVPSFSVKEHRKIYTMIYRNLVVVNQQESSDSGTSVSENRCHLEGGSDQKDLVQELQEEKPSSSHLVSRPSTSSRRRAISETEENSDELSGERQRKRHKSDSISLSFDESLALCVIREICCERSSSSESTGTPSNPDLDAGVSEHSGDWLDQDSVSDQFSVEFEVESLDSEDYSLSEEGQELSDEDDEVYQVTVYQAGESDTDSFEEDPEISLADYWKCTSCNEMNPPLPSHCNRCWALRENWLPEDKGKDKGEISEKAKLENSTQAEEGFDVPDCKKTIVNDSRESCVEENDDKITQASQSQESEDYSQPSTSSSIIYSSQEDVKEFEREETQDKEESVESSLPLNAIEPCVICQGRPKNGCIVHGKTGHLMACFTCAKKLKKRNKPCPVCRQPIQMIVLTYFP
CSC inhib: blocks cancer stem cells; hit rate 1.1% among 300,000; inhibition, % at 7.5 µM; cancer stem cell-like cells viability, luminescence; in the data active = inhibition above about 75%; inconclusive = no clear call, values can overlap the other calls; tested in HMLE shEcad cells
Calb FLC: affects C. albicans growth with fluconazole. AID 1979. hit rate 0.57% among 300,000. growth inhibition, % (no concentration beside the values). C. albicans CaCi-2 (fluconazole-resistant clinical isolate) + fluconazole, Alamar Blue growth, 48 h;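 active = growth inhibition above about 58% in most replicates, limit read from the data, passing the limit was not always enough; inconclusive = exactly half the replicates above a set limit; inactive = most replicates below a set limit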;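 note: all wells also contain fluconazole at 8 µg/ml as a sub-toxic cotreatment; 0% = median of DMSO wells and 100% = median of geldanamycin control wells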
SKKanGAS inh: blocks kanamycin growth of S. pyogenes SKKanGAS strain. inhibition, % at 7.5 µM. hit rate 1.3% among 300,000. BacTiter-Glo, 6 h;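 active = mean replicate score, as percent of positive control median, at least 50; inconclusive = mean below 50 but one replicate at or above 50; inactive = mean and every replicate below 50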;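 note: strain carries kanamycin resistance gene driven by streptokinase promoter and grows in 40 µg/ml kanamycin; loss of luminescence reflects streptokinase promoter inhibition or plain growth inhibition; 0% = median of DMSO wells and 100% = positive control at its reference dose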
T cruzi inh: blocks replication of Trypanosoma cruzi; hit rate 1.4% among 300,000; AID 1885; T. cruzi beta-gal in NIH3T3, luminescence, 90 h; inhibition, % (no concentration beside the values);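 active = mean inhibition across valid replicates above about 55%, limit read from the data; inconclusive = mean below that limit but half or more replicates reach it; inactive = mean below it, under half of replicates reach it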;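 note: signal also drops with host cell toxicity which is not excluded here; 0% = plate median of DMSO wells and 100% = zero luminescence signal; higher percent means less beta-gal luminescence so fewer parasites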
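Test system: β-gal T. cruzi (Tulahuen C4) inside NIH/3T3 cells / Quantity: 5,000 cells/well / Measured by: luminescence from GalScreen with 0.05% NP40, read after 60 min / Medium: DMEM plus 2% FBS / Measure: parasite load inhibition, % / Reagent: Tulahuen C4 trypomastigotes, 5000/well / Schedule: co-culture of at least 90 h after 3 h attachment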
Starred values were filed as active, the others as inactive; ? = inconclusive; . = not tested or not shown; ! = not active in a repeat. A selection: hits, their analogues and other compounds. The true share with any hit is near 5.7%.

SMILES	Beta cell apopt	Mdm2 MdmX PPI	CSC inhib	Calb FLC	SKKanGAS inh	T cruzi inh
CCN(CC)CCN1C(=O)Cn2c(C)c(C)c3cccc1c32	-0.8	-9.1	38.7	?	-2.1	68.9*!
Cc1ccc(-n2c(N)c(-c3nc4ccccc4n3C)sc2=S)cc1	5.6	-13.3	.	-5.8	50.3*	38.9
COc1ccc(C(=O)NC(=S)NNC(=O)c2c(-c3ccccc3)noc2C)cc1OC	10.1	31.5	6.1	2.8	91.3*	-6.8
Cc1ccc(N(C(=O)CNC(=O)c2ccco2)C(C(=O)NC2CCCCC2)c2cccnc2)cc1C (stereo not given)	-3.4	-3.3	-0.8	2.1	4.7	1.2
O=S(=O)(Nc1nc2ccccc2s1)c1ccc(Br)s1	6.5	-2.2	31.7	89.0*	13.4	-10.1
Cn1c(SCC(=O)N2c3ccccc3Sc3ccccc32)nc2ccccc21	3.3	6.4	-14.2	?	-0.7	58.8*
CCOC(=O)c1ccc(-n2[nH]c(-c3ccccc3)cc2=O)cc1	11.7	31.7	79.0*	13.3	32.1	0.2
O=C(Nc1ncc(Cc2cccc([N+](=O)[O-])c2)s1)c1ccco1	1.1	-31.8	97.1*	-4.3	3.8	10.9
Cc1ccc(NC(=O)CN2C(=O)S/C(=C\c3cccn3-c3cccc(C(=O)O)c3)C2=O)c(C)c1	5.4	9.7	31.7	-8.9	58.7*	-8.0
Cc1cccc(NC(=O)c2nc[nH]c2C(=O)Nc2cccc(C)c2)c1	5.1	39.7	3.7	-17.2	7.3	-4.6
O=C(Nc1nnc(-c2ccco2)o1)c1ccc2ccccc2c1	.	5.0	11.0	-13.9	91.8*	-5.9
Cn1c(SCC(=O)NC2(C#N)CCCCC2)nnc1-c1cccnc1	.	2.6	-2.6	-5.6	54.0*	-17.9
Cc1ccc(NC(=S)NC2CCSc3ccccc32)cc1C (stereo not given)	6.2	25.8	1.1	-2.7	60.9*	-0.7
CC1C(=O)C(C)C(c2ccc3c(c2)OCO3)NC1c1ccc2c(c1)OCO2 (stereo not given)	3.4	6.2	-7.2	-18.0	4.1	-8.0
c1ccc(C2(Cn3ccc4ccccc43)OCCO2)cc1	113.6*	12.4	11.0	-6.8	11.6	-12.2
O=C(NC1CCCCCC1)c1c2c(nc3ccccc13)CCN(Cc1ccccc1)C2	7.6	6.2	0.7	7.0	-4.3	31.1
CCS(=O)(=O)c1ccc(O)c(NC(=O)COc2ccc(OC)cc2)c1	-2.0	-5.7	8.1	-11.6	0.5	9.4
COC(=O)CCc1c(COC(C)=O)[nH]c(C(=O)OCc2ccccc2)c1C	-5.8	-3.2	-13.8	-2.1	4.3	6.3
CCOc1ccc(NC(=O)CCSc2nc3c(c(CC)c2C#N)C(=O)CC(C)(C)C3)cc1	-5.5	9.1	27.6	0.4	7.3	55.0*
Cc1ccsc1C(=O)Nc1nnc(-c2ccco2)o1	-4.5	-7.6	-9.9	68.6	83.1*	32.9
NNc1nc2ccccc2c(=O)n1Cc1ccccc1	-5.8	-23.4	7.2	8.2	3.9	-18.7
COc1ccc(-c2sc3ccccc3c2C#Cc2cncn2C)cc1	6.8	38.2	137.7*	.	.	.
Cc1ccccc1-c1nnn(Cc2cccc(S(=O)(=O)N3CCOCC3)c2)n1	1.7	8.2	-0.4	.	.	.
Clc1ccc(-c2c[n+](Cc3cccc(Cl)c3)c3n2CCC3)cc1	21.8	9.7	16.8	-3.0	-7.5	59.6*
CC(C)(C)c1ccc(NNC(=O)C2CCC2)cc1	108.8*	0.8	26.9	-8.9	40.2	12.9
SMILES	Beta cell apopt	Mdm2 MdmX PPI	CSC inhib	Calb FLC	SKKanGAS inh	T cruzi inh
CCN(CC)c1cc(C)c(C#N)c2nc3ccccc3n12	-0.3	13.5	8.1	-18.4	-3.1	-2.1
COc1cc2c(-c3ccccc3)c(C)oc2cc1/C=N/NC(N)=S	4.6	45.7	13.1	1.5	-4.5	89.3*
COc1ccc(S(=O)(=O)NCC(c2cccnc2)N2CCN(c3ccccc3)CC2)cc1C (stereo not given)	-3.0	30.7	-6.9	-1.2	1.1	62.8*
COc1ccc(N(CC(=O)NCCC2=CCCCC2)S(=O)(=O)c2ccccc2)cc1OC	1.2	15.4	-8.3	6.0	-3.5	59.8*
CCC(=O)Nc1ccc(-c2nnc(-c3ccccc3)o2)cc1	4.7	14.6	-13.3	1.7	22.8	56.6*
CCC(C)COC(=O)C(C#N)c1nc2ccccc2nc1N1CCCCC1 (stereo not given)	10.4	-2.1	8.9	17.7	52.8*	41.3
CC(C)(C)Cc1nnc(NC(=O)CCC2CCCCC2)s1	.	19.5	-6.0	-5.5	-3.0	7.9
COc1ccc(C2=NS(=O)(=O)N(C)C(C(=O)Nc3ccc(C)cc3)=C2)cc1	-2.5	-10.6	6.7	-4.9	10.0	-3.1
CN1CCc2c(sc(NC(=O)C3CCCCC3)c2C(N)=O)C1	-2.6	0.6	-8.3	-3.9	0.0	-24.8
Cc1ccc(C(=O)NCC#N)cc1	-11.5	-4.4	-11.8	-10.1	2.9	-18.3
COc1ccc(CCn2c(=N)c(C(=O)NC3CCCC3)cc3c(=O)n4ccccc4nc32)cc1OC	1.5	38.6	-17.0	-3.9	7.3	31.0
CCCn1c(SCC#N)nc2c(c1=O)C1(CCCC1)Cc1ccccc1-2	8.7	-19.2	127.0*	1.3	13.4	22.6
COc1ccc(NC(=O)CN(C)C(=O)Cn2c(=O)oc3ccccc32)cc1	-3.4	-7.0	-1.0	-2.2	-1.8	-8.1
Cc1cc(OCC(=O)NCC(c2ccc(F)cc2)N2CCOCC2)ccc1Cl (stereo not given)	-1.8	-17.2	-0.6	.	.	.
COc1ccc(NC(=S)NNc2ccc(C(=O)O)cc2)cc1	.	9.1	4.2	-5.4	5.0	-9.3
CCCCCC(=O)NC(=S)NC1C2CC3CC(C2)CC1C3 (stereo not given)	.	35.6	57.0	-1.2	83.2*	29.7
Cc1ccc(S(=O)(=O)c2ccccc2)cc1S	-8.9	-1.5	11.0	-7.6	1.7	62.3*
CCOC(=O)/C(=N\Nc1ccccc1Cl)N1CCN(c2ccccc2OC)CC1	2.8	11.4	40.5	-19.2	?	67.2*
O=C(CCC(=O)Nc1ccc(Cl)cc1Cl)N/N=C/c1ccc([N+](=O)[O-])o1	107.4*	8.0	-9.0	101.5*	17.5	59.9*
COc1cc(/C=C2/C(=O)NN(c3ccccc3)C2=O)cc(Br)c1O	.	5.1	-14.1	-17.3	0.9	1.6
O=C(COC(=O)C1=COCCO1)Nc1cc(C(F)(F)F)ccc1Cl	-4.4	-28.4	5.5	.	.	.
CCC1(c2ccc(F)cc2)NC(=O)N(CC(=O)Nc2ccc(-c3nc4ccc(C)cc4s3)cc2)C1=O (stereo not given)	91.9*	-102.5	22.3	-4.9	30.6	52.6
COc1ccc(NC(=O)CSc2nc3ccccc3c(=O)n2CCCO)cn1	0.3	14.9	5.9	.	.	.
Cc1cc(NC(=O)COC(=O)C2CC(=O)N(c3cccc(C)c3C)C2)no1 (stereo not given)	-1.8	-3.9	-11.6	0.2	3.3	-14.5
CCc1ccc(S(=O)(=O)/N=C2/C=C(Sc3ncn[nH]3)C(=O)c3ccccc32)cc1	127.1*	.	104.0*	.	.	.

Assay outcomes as filed in PubChem.
